Compound activity deposited in PubChem by several laboratories.
Compounds with a hit are over-represented: about 4.1% of the library has one in this group of screens.
ATG4B inhibitor – inhibitors of human ATG4B cysteine protease; hit rate 0.51% among 340,000; ATG4B cleavage of LC3-PLA2, NBD-HPC fluorescence, 1 h; inhibition, % at 8.33 µM; Q9Y4P1; AID 504462; in the data active = inhibition above about 40%
Target sequence (Q9Y4P1 whole entry, looked up): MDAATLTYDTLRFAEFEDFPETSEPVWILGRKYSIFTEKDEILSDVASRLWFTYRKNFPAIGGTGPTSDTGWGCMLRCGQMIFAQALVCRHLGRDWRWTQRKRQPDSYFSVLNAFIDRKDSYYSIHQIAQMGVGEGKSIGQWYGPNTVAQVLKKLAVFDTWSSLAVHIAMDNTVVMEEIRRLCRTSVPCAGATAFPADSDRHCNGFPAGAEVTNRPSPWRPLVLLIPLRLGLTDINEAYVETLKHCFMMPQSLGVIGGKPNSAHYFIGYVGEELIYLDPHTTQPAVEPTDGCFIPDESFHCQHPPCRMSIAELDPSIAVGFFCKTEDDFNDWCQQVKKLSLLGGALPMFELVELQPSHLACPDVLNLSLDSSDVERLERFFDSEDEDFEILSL
SMARCA2 activ – SMARCA2 function activation, primary screen | MG213 cells, MMTV-luciferase reporter, dexamethasone, overnight | activation, % at 9.1 µM | hit rate 1% among 370,000 | AID 652017; in the data active = activation above about 7.8%;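 note: 0% = vehicle wells and 100% = reference activator wells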
MPTP block – permeability transition pore inhibition. AID 602449. inhibition, % at 10 µM. isolated mouse mitochondria, Ca2+ swelling absorbance, 30 min. hit rate 1.4% among 360,000;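 active = inhibition of 50% or more, scaled per plate between neutral and stimulator controls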;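 note: 0% = DMSO wells given calcium and 100% = 1 mM EGTA wells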
MC4R antagonist – blocks human MC4R cAMP signaling | MC4R-expressing cells, MTII-stimulated cAMP, LANCE TR-FRET | AID 540295 | inhibition, % at 6.5 µM | hit rate 0.48% among 360,000 | P32245;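 active = inhibition above its plate's cutoff, the mean of tested wells on that plate plus 3 SD, cut at about 29% in these data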;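 note: 0% = Melanotan II alone and 100% = Melanotan II plus saturating MCL0020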
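System: U2OS cells stably expressing human melanocortin 4 receptor (MC4R). Reagent: Melanotan II challenge after compound preincubation. Doses: 6.5 µM. Times: 30-min compound, 1-h challenge, 1-h detection, room temperature. Measured by: TR-FRET with Eu-cAMP and labeled anti-cAMP, 671 nm. Replicates: singlicate.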
MC4R barr agon – human MC4R agonism via beta-arrestin | P32245 | U2OS MC4R beta-arrestin complementation, luminescence; percent of melanotan II response, DMSO zero | activation, % at 8.9 µM | hit rate 0.98% among 360,000 | AID 540308;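 active = activation above a per-plate cutoff, the mean activation of sample wells on that plate plus 3 SD, cut at about 8% in these data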
ATG4B confirm – ATG4B (human) inhibition, single-dose confirmed | shares compounds with ATG4B inhibitor | ATG4B protease fluorescent substrate cleavage assay | inhibition, % at 8.33 µM | hit rate 92% among 320 | AID 504757; in the data active = inhibition above about 39%
PLA2 ctr – PLA2 (human) inhibition in ATG4B counter-screen; shares compounds with ATG4B inhibitor; purified PLA2, NBD-C6-HPC fluorescence, 45 min; inhibition, % at 8.33 µM; hit rate 66% among 1,600; in the data active = inhibition above about 50%
Target sequence (P04054 whole entry, looked up): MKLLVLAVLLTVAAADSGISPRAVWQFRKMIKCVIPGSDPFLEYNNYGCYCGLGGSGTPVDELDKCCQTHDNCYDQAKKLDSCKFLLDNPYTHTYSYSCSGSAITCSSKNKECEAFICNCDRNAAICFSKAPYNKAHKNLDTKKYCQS
An asterisk follows results filed as active; · = not tested or not shown.

SMILES	ATG4B inhibitor	SMARCA2 activ	MPTP block	MC4R antagonist	MC4R barr agon	PLA2 ctr	others
CCOC(=O)c1c(C)nc2sc(C(N)=O)c(N)c2c1-c1ccc(OC)cc1	64.9*	-1.7	-1.5	-16.1	-2.6	73.9*
CCN(c1ccccc1)S(=O)(=O)c1ccc(C(=O)Nc2cccc(NC(C)=O)c2)cc1	-39.6	-3.6	-1.4	4.9	-0.5	·
COc1ccccc1Nc1nn2c(=O)c3ccc(C(=O)N4CCCC(C)C4)cc3nc2s1 (stereo not given)	46.3*	-0.5	2.9	18.9	2.3	63.0*
Cc1cc(CN(C)C(=O)CCc2nnc(Cc3cccc(C(F)(F)F)c3)o2)on1	-0.5	7.0	0.8	0.3	-3.1	·
Cc1ccc(-c2c3c(nc4sc(C(N)=O)c(N)c24)CCC3)cc1	55.2*	-0.4	5.4	4.3	4.5	58.7*
Cc1ccc(S(=O)(=O)NN=C2CCC(C(C)(C)C)CC2)cc1[N+](=O)[O-] (stereo not given)	-0.5	·	11.0	-5.6	0.6	·
CCC(CC)C1=NN2C(=N)/C(=C\c3cc(C)n(-c4cccc(C)c4)c3C)C(=O)N=C2S1	58.9*	3.3	9.6	5.8	2.3	8.8	ATG4B confirm=47.8*
COc1ccccc1CCn1cnc(-c2cccc(Br)c2)c1CC(C)C	·	-8.2	·	·	·	·
CCOC(=O)C1=CCC(c2ccccc2)N(S(C)(=O)=O)C1 (stereo not given)	·	-1.7	·	·	·	·
CC1=NN(c2ccccc2)C(=O)C1	4.0	-6.6	0.3	3.3	0.2	·
NC(=O)c1ccc(N2CCN(c3ccccc3F)CC2)c([N+](=O)[O-])c1	45.5*	-4.9	-1.8	3.8	-0.5	50.5*
COC(=O)C[C@H]1C=C[C@@H](NC(=O)C2CC2)[C@@H](CO)O1	·	1.5	12.3	·	·	·
Cc1cccc(-n2c(CCc3ccccc3)nnc2SCC(=O)c2ccccc2)c1	72.4*	-2.2	6.9	7.4	8.3*	75.4*
Cc1ccc(C(=O)NC(=S)Nc2ccccc2C(F)(F)F)cc1C	44.5*	0.9	0.2	2.2	-0.6	47.3	ATG4B confirm=61.8*
CCOc1cc(CNCC(C)C)cc(Cl)c1OCc1ccccc1	-1.6	-2.5	8.1	-2.9	2.1	·
COc1ccccc1C(=O)Nc1ccnn1C1CCN(C(=O)c2cnsn2)CC1	-2.8	-0.7	1.3	2.0	-2.9	·
O=C(CSc1nnc(-c2cccc(Cl)c2)n1Cc1ccco1)c1ccc(F)cc1	·	0.9	·	·	·	·
CCN(CCCn1c(SCC#N)nc2ccccc2c1=O)c1ccccc1	43.5*	-1.3	8.8	15.9	-1.8	44.9
CC(C)(C)OC(=O)N1CCC2CCN(CCc3ccccc3)CC21 (stereo not given)	·	-4.7	·	·	·	·
O=C(Nc1cccc(N=Cc2cc(Cl)cc(Br)c2O)c1)c1ccco1	66.2*	-1.3	-15.5	-4.7	1.7	56.0*
CC(=O)c1ccc(Nc2nc(C(N)C3CCCCC3)cs2)cc1 (stereo not given)	·	-6.1	0.0	4.8	1.0	·
Cc1ccc2c(c1)C1CS(=O)(=O)N(Cc3ccccc3)C(=O)N1C2 (stereo not given)	·	-2.2	·	·	·	·
CCOc1cc(C(N)=O)cc(Cl)c1OCc1ccccc1	49.0*	-0.9	0.0	-1.7	-2.2	70.7*
O=C(c1cc(-c2ccccc2)on1)N1CCc2ccccc2C1	40.6*	-3.4	2.1	5.1	0.6	51.6*
CCN(CC)C(=O)c1oc(=O)c2ccccc2c1-c1ccc(C)cc1	·	-6.9	·	·	·	·
SMILES	ATG4B inhibitor	SMARCA2 activ	MPTP block	MC4R antagonist	MC4R barr agon	PLA2 ctr	others
O=C(NCCN1CCN(c2cccc(Cl)c2)CC1)Nc1ccccc1	0.4	0.3	0.7	13.5	0.7	·
Cc1cc(C)n2nc(-c3ccc(Cl)cc3)cc2n1	-6.0	5.7	1.2	-5.3	-0.1	·
COC(=O)c1c(NC(=O)C2Cc3ccccc3C(=O)O2)sc2c1CCCC2 (stereo not given)	49.0*	1.0	3.4	10.6	1.2	29.3	ATG4B confirm=83.4*
COc1cccc(NC(=O)NC2CCCc3ccccc32)c1 (stereo not given)	61.8*	-1.4	13.5	2.3	-2.7	62.3*
C=CCN1C(c2cccc(C(F)(F)F)c2)=CS/C1=C(/C#N)c1nnc(N2CCOCC2)n1-c1ccccc1	49.9*	-3.3	0.7	6.2	0.1	54.9*
Cc1cc(OC(=O)c2cccs2)ccc1C(C)C	42.5*	0.9	-0.7	1.6	1.7	46.7	ATG4B confirm=49.1*
Clc1ccc(-c2csc(NCC3CCCO3)n2)cc1 (stereo not given)	·	-1.0	·	·	·	·
O=S(=O)(N/N=C1/CCCc2ccccc21)c1ccc(Br)cc1	5.2	3.2	1.0	1.4	7.3	·
COc1ccc(C2CC(=O)N(CC(=O)NCC3CCCO3)c3ccccc3S2)cc1OC (stereo not given)	1.7	5.4	1.5	1.3	-2.5	·
O=C(CSc1ncnc2sc3c(c12)CCCC3)c1ccco1	41.0*	3.1	2.0	0.6	1.2	51.1*
O=C(CCCn1c(=O)oc2ccccc21)Nc1ccccc1	-8.5	0.3	-2.7	5.5	-0.8	·
Cc1nc(N2CCN(C(=O)c3cccs3)CC2)c2c3c(sc2n1)CCCC3	78.0*	·	0.6	24.7	1.7	85.9*
Cc1cc(N2CCNC[C@H]2C)ccc1N1C[C@@H](C)O[C@@H](C)C1	·	-2.0	·	·	·	·
NC(=O)C1CCCCc2c1[nH]c1ccc(Cl)cc21 (stereo not given)	55.9*	-1.2	3.0	3.0	-1.1	51.1*
COc1ccc(OC)c(-c2csc(N(Cc3ccco3)C(=O)c3cccs3)n2)c1	56.7*	3.5	0.6	10.2	-1.1	72.4*
Cc1cc(N2CCN(C(=O)OC(C)(C)C)C[C@H]2C)ccc1N1CCS(=O)(=O)CC1	·	-2.3	·	·	·	·
COC(=O)[C@]12C[C@H](CC(=O)N3CCSCC3)C(=O)N(Cc3ccccc3)C1=C[C@H](C(C)C)O[C@@H]2C1CC1	·	-3.0	·	·	·	·
Clc1cccc(-c2nc(NCc3cccnc3)c3ccccc3n2)c1	64.3*	-1.5	0.3	-2.0	-1.8	70.5*
